Data from article PMC3809117 (AIDS (London, England), 2009).

How the values were obtained:
HIV LTR in J89 cells = assay: LTR-driven GFP expression in J89 cells by flow cytometry; type: cell-based; details: overnight incubation with HDACi
Outline: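 Latently infected Jurkat line carrying EGFP as a reporter of Tat-driven HIV LTR expression, grown in RPMI 1640 with 10% FBS at 37°C, 5% CO2. Cells were PBS-washed, exposed overnight to inhibitor, then fixed in PBS with 2% paraformaldehyde. Live cells were gated, with two-parameter analysis to separate GFP from background. From 10 000 events, %GFP+ was reported as mean ± SE of three independent experiments.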

J89 cells = assay: MTT cytotoxicity/proliferation assay in J89 cells; type: cell-based; details: 24 h, at concentrations used to induce LTR expression
Outline: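 Cells were washed in PBS and incubated 24 h across a range of inhibitor concentrations, then assayed with an MTT proliferation kit. Percent proliferating cells was calculated relative to cells in drug-free medium. Run in triplicate.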

[1] = tested on: latent HIV in resting CD4+ T cells; type: cell-based, HIV-1; details: resting CD4+ T cells of aviremic patients on ART, 24 h exposure, compared to PHA
Outline: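 Resting CD4+ T cells came from leukapheresis by negative selection, from patients with plasma RNA <50 copies/ml. Cells were plated at 2.5, 0.5 or 0.1 million per well and exposed to drug for 24 h. PHA comparator: 1 µg/ml PHA-L, five-fold irradiated allogeneic PBMCs and 20 U/ml IL-2. Cells were then washed and co-cultured with CD8-depleted PBMC. p24 ELISA was read on days 15 and 19, and IUPM derived by maximum likelihood.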

[2] = tested on: latent HIV in resting CD4+ T cells; details: cited from earlier work
HDACs = details: HDAC isoforms inhibited; cited from earlier work

Row | Compound | LTR activation (LTR-driven GFP expression) (HIV LTR in J89 cells) | cell proliferation (MTT) (J89 cells) | induction of virus outgrowth (recovery of replication-competent HIV) [1] | viral outgrowth from resting CD4+ T cells of aviremic HIV-infected individuals on ART [2] | Selectivity (HDACs)
1 | CCCC(CCC)C(=O)O [VPA, valproic acid] | effectively induced LTR expression | did not perturb cell proliferation | effective at inducing virus | induce viral outgrowth | –
2 | CCC(=O)CCCCC[C@@H]1NC(=O)[C@H]2CCCCN2C(=O)[C@H]([C@@H](C)CC)NC(=O)[C@H](Cc2cn(OC)c3ccccc23)NC1=O [Apicidin, apicidin] | induced LTR activation | slightly antiproliferative | suboptimal | – | HDAC1, 2, 3
3 | O=C(CCCCCCC(=O)Nc1ccccc1)NO [SAHA, suberoylanilide hydroxamic acid] | – | – | – | induce viral outgrowth | –
